In ChEMBL document CHEMBL3108756, “Evaluation of aminohydantoins as a novel class of antimalarial agents” (ACS Med Chem Lett, 2014):
The source made the active and inactive calls. No cut-off for these calls is given here.

How the values were obtained:
[1] = system: Plasmodium falciparum; experiment: Antimalarial activity against chloroquine-sensitive Plasmodium falciparum 3D7 infected in […] after 72 hrs by SYBR Green I-based fluorescence method; assay type: functional, organism-based; conditions: 3D7, 72 h
[2] = biological target: T1, Cytochrome P450 1A2 (Homo sapiens, UniProt P05177); experiment: Inhibition of human recombinant CYP1A2 after 30 mins; assay type: ADME; conditions: recombinant enzyme, 0.5 h
T1 sequence (P05177 whole entry): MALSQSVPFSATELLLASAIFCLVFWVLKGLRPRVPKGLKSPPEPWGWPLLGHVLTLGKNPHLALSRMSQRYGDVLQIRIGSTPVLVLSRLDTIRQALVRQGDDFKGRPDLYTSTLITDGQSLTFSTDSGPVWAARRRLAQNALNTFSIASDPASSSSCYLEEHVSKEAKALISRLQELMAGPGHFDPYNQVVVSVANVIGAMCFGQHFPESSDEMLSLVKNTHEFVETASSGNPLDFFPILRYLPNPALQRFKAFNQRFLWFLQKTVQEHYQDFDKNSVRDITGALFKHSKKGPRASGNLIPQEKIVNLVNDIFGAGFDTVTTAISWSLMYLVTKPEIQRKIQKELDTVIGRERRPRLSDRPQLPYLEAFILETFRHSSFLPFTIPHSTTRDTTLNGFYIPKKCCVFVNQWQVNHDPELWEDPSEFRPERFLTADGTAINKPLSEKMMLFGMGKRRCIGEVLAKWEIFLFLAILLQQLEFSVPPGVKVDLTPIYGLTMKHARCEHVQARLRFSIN

[3] = system: HepG2; experiment: Cytotoxicity against human HepG2 cells after 72 hrs; assay type: cell-based; conditions: hepg2, 72 h
[4] = biological target: Cytochrome P450 2D6 (Homo sapiens, UniProt P10635); experiment: Inhibition of human recombinant CYP2D6 after 30 mins; assay type: ADME; conditions: recombinant enzyme, 0.5 h
[5] = biological target: Cytochrome P450 3A4 (Homo sapiens, UniProt P08684); experiment: Inhibition of human recombinant CYP3A4 after 30 mins; assay type: ADME; conditions: recombinant enzyme, 0.5 h
[6] = biological target: Cytochrome P450 2C19 (Homo sapiens, UniProt P33261); experiment: Inhibition of human recombinant CYP2C19 after 30 mins; assay type: ADME; conditions: recombinant enzyme, 0.5 h
[7] = Plasma concentration in Plasmodium chabaudi ASS infected NIH mouse at 110 mg/kg, po qd measured 30 mins after post last dose on day 3; assay type: ADME, organism-based; design: dose 110 mg/kg, route oral
[8] = system: Plasmodium chabaudi; experiment: Antimalarial activity against Plasmodium chabaudi ASS infected in NIH mouse assessed as inhibition of parasitemia at 110 mg/kg, po qd for 4 days; assay type: functional; conditions: 96 h
Method in brief: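 Mice infected with P. chabaudi were given oral doses once daily for four days, starting four hours after infection. Parasitemia was read on Day 4 postinoculation and expressed as percent inhibition of parasitemia.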

[9] = biological target: Cytochrome P450 2C9 (Homo sapiens, UniProt P11712); experiment: Inhibition of human recombinant CYP2C9 after 30 mins; assay type: ADME; conditions: recombinant enzyme, 0.5 h
[10] = system: Plasmodium falciparum; experiment: Antimalarial activity against chloroquine-sensitive Plasmodium falciparum 3D7 infected in […] after 48 hrs by SYBR Green I-based fluorescence method; assay type: functional, organism-based
[11] = Plasma concentration in Plasmodium chabaudi ASS infected NIH mouse at 110 mg/kg, po qd measured 24 hrs after post last dose on day 3; assay type: ADME, organism-based; design: dose 110 mg/kg, route oral
Method in brief: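 P. chabaudi-infected mice were dosed orally once daily for four days, starting four hours post-infection. Plasma compound levels were measured at 1, 6 and 24 h after the last dose on Day 3.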

[12] = system: Plasmodium falciparum; experiment: Antimalarial activity against chloroquine and pyrimethamine-resistant Plasmodium falciparum Dd2 infected in […] after 48 hrs by SYBR Green I-based fluorescence method; assay type: functional
[13] = biological target: Plasmepsin V (Plasmodium falciparum (isolate 3D7)) (UniProt Q8I6Z5); experiment: (§1) Inhibition of Plasmodium falciparum […] plasmepsin-5 using DABCYL-GNKRTLAQKQG-EDANS as substrate measured every 15 mins of 75 mins by fluorescence assay
[14] = Selectivity ratio of IC50 for human cathepsin D to IC50 for Plasmodium falciparum plasmepsin-2
[15] = Selectivity ratio of IC50 for human BACE1 to IC50 for Plasmodium falciparum plasmepsin-2
[16] = Selectivity ratio of IC50 for human cathepsin E to IC50 for Plasmodium falciparum plasmepsin-2
[17] = biological target: Plasmepsin V (Plasmodium falciparum (isolate 3D7), UniProt Q8I6Z5); experiment: as §1
Sequence of Plasmepsin V (Q8I6Z5 whole entry): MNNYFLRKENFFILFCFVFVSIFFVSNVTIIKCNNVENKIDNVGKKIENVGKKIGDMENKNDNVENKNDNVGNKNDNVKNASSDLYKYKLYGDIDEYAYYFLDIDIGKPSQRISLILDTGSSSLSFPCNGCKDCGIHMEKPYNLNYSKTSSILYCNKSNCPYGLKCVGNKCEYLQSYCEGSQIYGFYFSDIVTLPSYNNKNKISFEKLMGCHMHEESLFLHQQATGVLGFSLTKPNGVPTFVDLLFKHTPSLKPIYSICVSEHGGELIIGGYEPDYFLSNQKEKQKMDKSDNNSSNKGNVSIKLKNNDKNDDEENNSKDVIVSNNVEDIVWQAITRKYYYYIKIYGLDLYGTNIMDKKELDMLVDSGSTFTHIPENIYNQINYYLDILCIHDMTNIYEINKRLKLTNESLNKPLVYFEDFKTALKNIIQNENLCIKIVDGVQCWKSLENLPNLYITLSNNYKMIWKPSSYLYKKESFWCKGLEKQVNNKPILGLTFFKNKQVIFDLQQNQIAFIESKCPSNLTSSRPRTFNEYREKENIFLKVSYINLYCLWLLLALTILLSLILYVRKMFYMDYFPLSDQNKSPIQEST

Sequence of Cytochrome P450 2C19 (P33261 whole entry): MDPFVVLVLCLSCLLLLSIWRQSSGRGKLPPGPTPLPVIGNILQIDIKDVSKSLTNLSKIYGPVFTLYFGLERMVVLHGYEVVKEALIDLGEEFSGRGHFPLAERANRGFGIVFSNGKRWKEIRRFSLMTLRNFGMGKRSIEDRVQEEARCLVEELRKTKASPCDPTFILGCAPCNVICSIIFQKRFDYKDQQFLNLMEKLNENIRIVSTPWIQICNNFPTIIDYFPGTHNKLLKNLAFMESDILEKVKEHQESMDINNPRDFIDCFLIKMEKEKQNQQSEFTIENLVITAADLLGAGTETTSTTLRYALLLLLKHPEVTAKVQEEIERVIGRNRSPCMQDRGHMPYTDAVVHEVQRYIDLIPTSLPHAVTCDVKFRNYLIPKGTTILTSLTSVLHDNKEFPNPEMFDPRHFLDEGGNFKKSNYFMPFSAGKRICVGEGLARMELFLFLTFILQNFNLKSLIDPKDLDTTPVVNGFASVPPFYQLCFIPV
Sequence of Plasmepsin V (Plasmodium falciparum (isolate 3D7)) (Q8I6Z5 whole entry, looked up): as the sequence (Q8I6Z5 whole entry) above
Sequence of Cytochrome P450 3A4 (P08684 whole entry): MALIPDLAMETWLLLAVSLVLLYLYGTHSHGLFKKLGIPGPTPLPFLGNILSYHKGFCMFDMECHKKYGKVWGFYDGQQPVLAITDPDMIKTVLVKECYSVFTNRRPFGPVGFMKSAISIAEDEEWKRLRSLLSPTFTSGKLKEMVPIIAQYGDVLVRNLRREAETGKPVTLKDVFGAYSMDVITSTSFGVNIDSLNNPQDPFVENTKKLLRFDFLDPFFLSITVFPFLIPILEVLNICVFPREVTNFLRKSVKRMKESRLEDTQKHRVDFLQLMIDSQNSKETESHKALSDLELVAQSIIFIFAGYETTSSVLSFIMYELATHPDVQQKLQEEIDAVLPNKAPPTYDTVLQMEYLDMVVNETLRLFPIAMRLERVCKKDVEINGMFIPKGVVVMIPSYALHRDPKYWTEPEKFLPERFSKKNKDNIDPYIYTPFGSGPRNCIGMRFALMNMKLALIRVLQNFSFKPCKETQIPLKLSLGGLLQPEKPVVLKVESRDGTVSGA
Sequence of Cytochrome P450 2D6 (P10635 whole entry): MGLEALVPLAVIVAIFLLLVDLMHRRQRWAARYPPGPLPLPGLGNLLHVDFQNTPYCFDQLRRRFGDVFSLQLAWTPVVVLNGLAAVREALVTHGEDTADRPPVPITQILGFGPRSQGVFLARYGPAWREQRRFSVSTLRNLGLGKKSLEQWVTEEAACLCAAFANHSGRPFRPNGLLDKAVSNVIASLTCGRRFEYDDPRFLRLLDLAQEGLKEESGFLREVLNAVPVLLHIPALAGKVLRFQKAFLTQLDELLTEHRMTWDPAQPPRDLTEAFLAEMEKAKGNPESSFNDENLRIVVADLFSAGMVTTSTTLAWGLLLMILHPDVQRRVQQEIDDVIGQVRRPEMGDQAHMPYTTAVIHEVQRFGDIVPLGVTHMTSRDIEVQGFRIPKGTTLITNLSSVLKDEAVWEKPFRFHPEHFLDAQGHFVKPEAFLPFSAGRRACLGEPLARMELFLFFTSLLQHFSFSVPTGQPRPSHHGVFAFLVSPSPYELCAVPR
Sequence of Cytochrome P450 2C9 (P11712 whole entry): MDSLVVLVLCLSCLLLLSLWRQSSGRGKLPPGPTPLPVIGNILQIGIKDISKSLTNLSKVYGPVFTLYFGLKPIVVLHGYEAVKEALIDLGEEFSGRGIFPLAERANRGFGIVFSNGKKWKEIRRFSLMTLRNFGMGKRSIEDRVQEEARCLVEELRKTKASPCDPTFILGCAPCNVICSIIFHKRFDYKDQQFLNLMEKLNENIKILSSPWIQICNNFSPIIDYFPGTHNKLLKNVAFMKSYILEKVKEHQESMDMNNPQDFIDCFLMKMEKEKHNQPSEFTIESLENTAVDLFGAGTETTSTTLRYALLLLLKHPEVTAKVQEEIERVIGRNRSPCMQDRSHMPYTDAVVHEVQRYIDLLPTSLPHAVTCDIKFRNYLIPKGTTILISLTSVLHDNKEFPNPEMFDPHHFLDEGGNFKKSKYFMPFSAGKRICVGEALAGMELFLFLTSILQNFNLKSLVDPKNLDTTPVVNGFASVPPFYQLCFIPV

IC50 [1]	SMILES	also measured
> 100000 nM	CC(C)(C)N1C(=N)NC(c2ccccc2)(c2ccccc2)C1=O	–
1140 nM	CCCN1C(=N)NC(c2ccc(OC)cc2)(c2ccc(OC)cc2)C1=O	–
8290 nM	N=C1NC(c2ccccc2)(c2ccccc2)C(=O)N1Cc1ccccc1	–
3850 nM	N=C1NC(c2ccccc2)(c2ccccc2)C(=O)N1C1CCCCC1	–
787 nM	COc1cccc(C2(c3cccc(-c4cccnc4)c3)NC(=N)N(C3CCCCC3)C2=O)c1 (racemic)	–
427 nM	COc1ccc(C2(c3ccc(OC)cc3)NC(=N)N(C3CCCCCC3)C2=O)cc1	–
611 nM	COc1ccc(C2(c3ccc(OC)cc3)NC(=N)N(C3CCCC3)C2=O)cc1	–
466 nM	CCOc1ccc(C2(c3ccc(OCC)cc3)NC(=N)N(C3CCCCC3)C2=O)cc1	–
512 nM	COc1ccc(C2(c3ccc(OC)cc3)NC(=N)N(CCCc3ccccc3)C2=O)cc1	–
697 nM	COc1ccc(C2(c3ccc(OC)cc3)NC(=N)N(C3CCN(C)CC3)C2=O)cc1	–
1660 nM	COc1ccc(C2(c3ccc(OC)cc3)NC(=N)N(C(C)C)C2=O)cc1	–
855 nM	COc1ccc(C2(c3ccc(OC)cc3)NC(=N)N(Cc3ccccc3)C2=O)cc1	–
1810 nM	COc1ccc(C2(c3cccc(-c4ccccn4)c3)NC(=N)N(C3CCCCC3)C2=O)cc1 (racemic)	–
641 nM	N=C1NC(c2ccccc2)(c2cccc(OCc3ccccc3)c2)C(=O)N1C1CCCCC1 (racemic)	–
595 nM	COc1ccc(C2(c3cccc(-c4cccnc4)c3)NC(=N)N(C3CCCCC3)C2=O)cc1 (racemic)	–
4110 nM	COc1ccc(C2(c3ccc(OC)cc3)NC(=N)N(C3CC3)C2=O)cc1	–
1260 nM	Cc1ccc(C2(c3ccc(C)cc3)NC(=N)N(C3CCCCC3)C2=O)cc1	–
750 nM	N=C1NC(c2ccccc2)(c2cccc(-c3cccnc3)c2)C(=O)N1C1CCCCC1 (racemic)	inhibition [13]: inactive; Ratio IC50 [14]: > 1000; Ratio IC50 [15]: > 1000; Ratio IC50 [16]: 200
436 nM	COc1ccc(C2(c3ccc(OC)cc3)NC(=N)N(C3CCN(C(=O)OC(C)(C)C)CC3)C2=O)cc1	–
–	Cc1cccc(C)c1OCC(=O)N[C@@H](Cc1ccccc1)[C@@H](O)C[C@H](Cc1ccccc1)NC(=O)[C@H](C(C)C)N1CCCNC1=O [LOPINAVIR]	IC50 [17]: > 20 µM
725 nM	N=C1NC(c2cccc(-c3cccnc3)c2)(c2cccc(-c3cccnc3)c2)C(=O)N1C1CCCCC1	–

SMILES	IC50 [1]	also measured
COc1ccc(C2(c3ccc(OC)cc3)NC(=N)N(C3CCOCC3)C2=O)cc1	459 nM	inhibition (INH) [2]: Not Active; Activity [3]: Toxic; inhibition (INH) [4]: Not Active; inhibition (INH) [5]: Active; inhibition (INH) [6]: Not Active; concentration at 0.5 h [7]: 4140 ng/mL; inhibition in vivo at 110 mg/kg [8]: 63%; inhibition (INH) [9]: Not Active; inhibition [10]: Active; concentration at 24 h [11]: 29 ng/mL; inhibition [12]: Active
